From PubChem BioAssay
MDM2 E3 inh: MDM2-luciferase reporter signal enhancers, primary screen, MDM2 E3 ligase inhibitor project, cell-based, luminescence, 1536-well | 210,000 tested, 0.11% active | E3 ubiquitin-protein ligase Mdm2 (Homo sapiens), Q00987 | signal enhancement, % at 5 µM | AID 1230, 2008 | cell-based MDM2 ubiquitination luciferase reporter, 2 h; 0 = plate control, 100 = twice control, blank-subtracted;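 active means signal enhancement of 30% or more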;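 further: luminescence tracks abundance of the self-degrading MDM2-luciferase fusion protein; higher signal means inhibition of MDM2 E3 ligase activity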
Target sequence (Q00987 whole entry, looked up, the tested form may be a part): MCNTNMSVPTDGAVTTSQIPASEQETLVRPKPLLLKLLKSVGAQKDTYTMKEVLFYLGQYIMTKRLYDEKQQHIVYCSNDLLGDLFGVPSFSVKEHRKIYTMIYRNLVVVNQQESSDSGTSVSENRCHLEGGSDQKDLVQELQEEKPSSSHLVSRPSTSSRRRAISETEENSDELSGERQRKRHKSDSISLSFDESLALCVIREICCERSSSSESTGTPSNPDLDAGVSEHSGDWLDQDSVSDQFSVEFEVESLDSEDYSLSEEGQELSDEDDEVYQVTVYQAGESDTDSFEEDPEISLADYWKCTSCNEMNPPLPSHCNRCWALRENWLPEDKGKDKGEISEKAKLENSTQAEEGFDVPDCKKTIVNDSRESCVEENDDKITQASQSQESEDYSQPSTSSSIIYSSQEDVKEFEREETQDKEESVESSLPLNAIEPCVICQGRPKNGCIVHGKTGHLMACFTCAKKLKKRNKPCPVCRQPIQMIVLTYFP
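Timing – 2 h compound exposure at 37 °C · Assay system – mammalian cells stably expressing self-ubiquitinating, self-degrading MDM2 E3–luciferase fusion · Amount – 2000 cells seeded into each well · Measure – % luminescence enhancement versus blank-corrected plate control mean · Measured by – SteadyLite luminescence, 15 min reagent step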
HSF1 activator: HSF-1 activators, primary screen, NIH3T3-HGL cells, MG132 stress, luminescence, single point; 300,000 tested, 1.7% active; NIH3T3-HGL HSF-1 luciferase reporter, 8 h; 100% = twice DMSO control signal; activation, % at 9 µM; AID 504408, 2011;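 active means mean replicate activation of at least 50% with a set share of replicates each reaching 50%; inconclusive means only one of those two conditions met; inactive means mean below 50% and too few replicates reaching it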
HSF1 inhib: HSF1 inhibitors in luciferase reporter cells, primary screen, cell-based, NIH3T3, luminescence. NIH3T3-HGL HSE-luciferase, MG132-induced, luminescence 8 h; active compounds read low. activity change, negative = inhibition, % at 7.5 µM (by protocol). 300,000 tested, 0.77% active. AID 2098, 2009;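 active means more than half of replicate wells show activity change below -50%, luminescence cut by over half; inconclusive means some wells, but at most half, below -50%; inactive means no replicate well below -50%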;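 further: luciferase reports HSF-1 transcriptional activity via heat shock element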
Hsp70 activator: Hsp70 transcriptional activators, primary screen, cell-based, HeLa, Hsp70 promoter luciferase, luminescence, 10 µM; activation, % at 10 µM; HeLa Hsp70 promoter luciferase reporter; scaled: vehicle 0, proteasome-inhibitor control 100%; 200,000 tested, 0.04% active;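 active means activation above the mean across all tested compounds plus 3 SD, cutoff set per campaign, cut at about 5.5% in these data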
Rad51 HR inh: human RAD51 strand exchange inhibitors, primary screen, biochemical, fluorescence | DNA repair protein RAD51 homolog 1 (Homo sapiens), Q06609 | hRad51 DNA strand exchange, fluorescence dequenching | inhibition, % at 10 µM | 200,000 tested, 0.085% active | AID 1385, 2008;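 active means inhibition above 40% at the single screening dose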
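material = hRad51 filaments on single-stranded DNA | reagent = Donor/quencher-labelled 47-bp dsDNA substrate | compound = 10 µM final, single point | schedule = strand-exchange reaction 15 min at room temperature | measured by = fluorescein emission 520 nm, excitation 485 nm | read-out basis = % inhibition versus plate control and blank means | benchmarks = plate controls and plate blanks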
HSV replic up: enhancers of HSV replication in host cells, fold increase, host cell viability; maximum fold increase; HSV replication augmentation in cells; 220,000 tested, 0.005% active; in the data active means maximum fold increase above about 1.5; inconclusive means no clear call, values can overlap the other calls; tested in PC3 cells
Hits are given with their value; n = inactive; u = inconclusive; x = no result given. Compounds with a hit are over-represented: about 2.6% of the library has one in this group of screens.

SMILES	MDM2 E3 inh	HSF1 activator	HSF1 inhib	Hsp70 activator	Rad51 HR inh	HSV replic up
C(=C\c1ccccc1)/CSc1nc2ncccc2[nH]1	n	72	n	x	x	n
Cc1ccc2nc(Nc3ccccc3)c(C=O)c(=O)n2c1	x	n	n	x	x	x
COc1ccc(N(CC(=O)Nc2ccccc2F)S(=O)(=O)c2ccc(OC)c(OC)c2)cc1	x	n	n	x	x	x
COCCCNC(=O)CC(NS(=O)(=O)c1ccc(C)cc1)c1ccc(OC)cc1 (stereo not drawn)	n	n	-76.9	n	n	n
O=C(NCc1ccco1)c1ccccc1-c1ccccc1	n	n	n	n	n	n
COCc1ccc(CN2CCCCC2C(=O)Nc2ccc(Oc3ccccc3)nc2)o1 (stereo not drawn)	x	n	n	x	x	x
Cc1nn(-c2ccccc2)c(Cl)c1/C=N/Nc1nc2ccccc2n1C	n	63	n	n	x	n
Cc1ccccc1CN1CCN(c2nc3ccccc3s2)CC1	x	81.4	n	x	x	x
CCc1ccccc1N(CC(=O)NC(C)c1ccccc1)S(C)(=O)=O (stereo not drawn)	x	n	n	x	x	x
Cc1ccsc1/C=C1/SC(N2CC(C)OC(C)C2)=NC1=O (stereo not drawn)	n	51.5	n	n	n	n
COc1ccc(-c2cc(CCCC(=O)NCCc3ccccc3)no2)cc1	n	n	n	x	n	n
Cc1oc(-c2ccccc2Cl)nc1CS(=O)CC(=O)NCc1ccc2c(c1)OCO2 (stereo not drawn)	x	n	n	x	x	x
Cc1c(Cl)cccc1Nc1nc(N)nc(CSc2nc3ccccc3s2)n1	n	n	n	n	n	n
Cn1ccnc1SCC(=O)NC1CCCCC1	n	x	x	n	n	n
O=C(NCC(=O)N1CCCCCC1)c1ccc(Br)cc1	x	n	n	x	x	x
C/C(CC(=O)Nc1ccc(Cl)cc1C(F)(F)F)=N\NC(=O)c1cccs1	n	64.6	n	x	n	n
COc1ccc(Cl)cc1N(C(=O)Nc1cccc(Cl)c1)C1=NCC(C)S1 (stereo not drawn)	x	n	n	n	x	n
Cc1nn(-c2ccccc2)c(Cl)c1/C=N/NC(=O)c1cccc(S(=O)(=O)N2CCCC2)c1	n	n	n	n	n	n
Cc1cccc(OCC(=O)Nc2nnc(S(=O)(=O)N3CCCCCC3)s2)c1	x	n	n	x	x	x
COc1ccccc1-c1cc(C(F)(F)F)nc(S(C)(=O)=O)n1	n	256.3	n	n	x	x
CCN(CC)CCCCNc1ncc2cc(-c3cc(OC)cc(OC)c3)c(NC(=O)NC(C)(C)C)nc2n1	x	n	n	x	x	x
O=S(=O)(Nc1cccc2cccnc12)c1ccccc1	x	94	n	x	x	x
CCCC12CN3CC(C)(CN(C1)C3c1cccs1)C2=O (stereo not drawn)	n	62	n	x	n	n
Cc1ccc(CN(C)C(=O)C2CCC(=O)N(CCc3ccccc3)C2)o1 (stereo not drawn)	x	195	n	x	x	x
Nc1nc(COc2ccc(F)cc2Cl)nc(N2CCCCC2)n1	n	n	n	n	n	n
COc1c(C=O)c2c(c(OC)c1OC)-c1ccc(OC)c(=O)cc1C(NC(C)=O)CC2 (stereo not drawn)	x	n	n	x	x	x
CN(C)c1ccc(/C=C/c2ccc3c4ccccc4ccc3[n+]2-c2ccccc2)cc1	n	x	x	n	51.0	x
C=CCSc1nnc(-c2cccnc2)o1	n	n	n	n	n	n
O=C(NCCc1ccc(Cl)cc1)c1ccc2c(c1)OCO2	x	99.2	n	x	x	x
COc1ccc(C(=O)CC(=O)C(=O)Nc2cc(OC)c(OC)c(OC)c2)cc1	x	77.2	n	x	x	x
